Source: article PMC10286293 (ACS Omega, 2023)

Assays:
Hygroscopicity test = type: physicochemical; conditions: for percentage weight gain on the first day: 298 K, relative humidity 90 ± 5%; for hygroscopicity class (Chinese Pharmacopoeia): by weight gain
[1] = Intrinsic dissolution rate in pure water; type: physicochemical; conditions: 310 K, 100 rpm
S. aureus = assay: Antibacterial activity; type: cell-based, Staphylococcus aureus; conditions: Figure 9, trimethoprim vs compound 1 vs 5-fluorouracil
Outline: (§1)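 Two-fold broth microdilution at ten concentrations (32, 16, 8, 4, 2, 1, 0.5, 0.25, 0.125, 0.0625 μg/mL) of test compound with bacterial suspension in medium. Medium-only and bacteria-plus-medium controls were included. Plates were incubated at 310 K for 24 h, and OD600 gave the MIC.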

mice = conditions: cited from earlier work
S. pneumoniae = assay: Antibacterial activity; type: cell-based, Streptococcus pneumoniae; conditions: Figure 9, trimethoprim vs compound 1 vs 5-fluorouracil
Outline: as §1

S. dysenteriae = assay: Antibacterial activity; type: cell-based, Shigella dysenteriae; conditions: Figure 9, trimethoprim vs compound 1 vs 5-fluorouracil
Outline: as §1

P. aeruginosa = assay: Antibacterial activity; type: cell-based, Pseudomonas aeruginosa; conditions: Figure 9, trimethoprim vs compound 1 vs 5-fluorouracil
Outline: as §1

[2] = test system: human colon cancer cells (SW480); assay: In vitro anticancer activity, MTT assay; type: cell-based; conditions: SW480 (human rectal cancer cells), MTT, 24, 48, 72 h, dose-dependent
Outline: (§2)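 Cells were grown in DMEM with 10% FBS, 1% penicillin and 1% streptomycin at 37 °C, 5% CO2, and used in log phase (85–95% confluent). They were seeded at 3 × 10^5 cells/mL, grown 24 h, then exposed to a range of test compound concentrations for 24, 48 or 72 h, with a positive control. MTT (5 mg/mL stock) was added for 4 h at 37 °C. Formazan was dissolved in DMSO and read at 490 nm after 10 min shaking, with blank-well correction.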

[3] = test system: lung cancer cells (H1299); assay: In vitro anticancer activity, MTT assay; type: cell-based, human; conditions: MTT, 24, 48, 72 h, dose-dependent
Outline: as §2

[4] = test system: breast cancer cells (MDA-MB-231); assay: In vitro anticancer activity, MTT assay; type: cell-based, human; conditions: MDA-MB-231 breast cancer cells, MTT, 24, 48, 72 h, dose-dependent
Outline: as §2

COc1cc(Cc2cnc(N)nc2N)cc(OC)c1OC [trimethoprim]
percentage weight gain on the first day (Hygroscopicity test): 0.20%
hygroscopicity class (Chinese Pharmacopoeia) (Hygroscopicity test): slightly hygroscopic (slightly hygroscopic ≥ 0.2%)
IDR (intrinsic dissolution rate) [1]: 0.039 mg cm^–2 min^–1
antibacterial activity, comparison in words (S. aureus): greater than that of compound 1
oral LD50 (mice): > 5300 mg/kg

O=c1[nH]cc(F)c(=O)[nH]1 [5-fluorouracil]
percentage weight gain on the first day (Hygroscopicity test): 0.19%
hygroscopicity class (Chinese Pharmacopoeia) (Hygroscopicity test): slightly hygroscopic (slightly hygroscopic ≥ 0.2%)
antibacterial activity, comparison in words (S. pneumoniae): the greatest
antibacterial activity, comparison in words (S. aureus): the greatest
antibacterial activity, comparison in words (S. dysenteriae): the greatest
antibacterial activity, comparison in words (P. aeruginosa): the greatest
inhibition effect on cancer cells [2]: significant inhibition effect
inhibition effect on cancer cells [3]: significant inhibition effect
inhibition effect on cancer cells [4]: significant inhibition effect
oral LD50 (mice): 220 mg/kg
